Laboratory results as given in ChEMBL document CHEMBL2069264, “Halogenated anthraquinones from the marine-derived fungus Aspergillus sp. SCSIO F063” (J Nat Prod, 2012).
pIC50: −log10 of the molar value. Active and inactive are the calls of the source. No cut-off for these calls is given here.

Legend:
SF-268 = assay: Cytotoxicity against human SF268 cells after 72 hrs BY SRB assay; format: functional, cell-based; details: SF-268, 72 h
Outline: (§1)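 Cells seeded at 3 × 10^4 cells/mL (180 μL per well) and preincubated 24 h at 37 °C, 5% CO2. Compound added at various concentrations (20 μL), then 72 h further incubation. Fixed with 50% (w/v) TCA, stained 30 min with 0.4% SRB in 1% acetic acid, washed with 1% acetic acid. Dye dissolved in 10 mM Tris base, OD read at 570 nm. Cisplatin as positive control. Triplicate; IC50 by nonlinear curve fitting.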

MCF7 = assay: Cytotoxicity against human MCF7 cells after 72 hrs BY SRB assay; format: functional, cell-based; details: MCF7, 72 h; outline: as §1
NCI-H460 = assay: Cytotoxicity against human NCI-H460 cells after 72 hrs BY SRB assay; format: functional, cell-based; details: NCI-H460, 72 h; outline: as §1
Staphylococcus aureus = assay: Antimicrobial activity against Staphylococcus aureus ATCC 29213 assessed as diameter of zone of growth inhibition at 10 ug/6 mm disc incubated for 12 hrs by disc diffusion assay; format: functional, organism-based
Outline: (§2)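 Bacteria grown 10 h at 37 °C in LB broth as seed cultures, then mixed into LB agar to pour plates. Sterile 6 mm filter disks loaded with 5 μL test solution at 2 μg/μL in DMSO; ampicillin disks (5 μg/μL in DMSO) as positive control. Plates incubated 12 h at 37 °C, then diameter of the growth-inhibition zone around each disk recorded.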

Bacillus thuringiensis = assay: Antimicrobial activity against Bacillus thuringiensis ATCC 39765 assessed as diameter of zone of growth inhibition at 10 ug/6 mm disc incubated for 12 hrs by disc diffusion assay; format: functional, organism-based; outline: as §2
Bacillus subtilis = assay: Antimicrobial activity against Bacillus subtilis ATCC 6633 assessed as diameter of zone of growth inhibition at 10 ug/6 mm disc incubated for 12 hrs by disc diffusion assay; format: functional, organism-based; outline: as §2

Row | Structure (SMILES) | pIC50 (SF-268) | pIC50 (MCF7) | pIC50 (NCI-H460) | diameter of the inhibition zone (DIZ) (Staphylococcus aureus) | diameter of the inhibition zone (DIZ) (Bacillus thuringiensis) | diameter of the inhibition zone (DIZ) (Bacillus subtilis)
1 | CCCCC[C@H](OC)c1c(O)cc2c(c1O)C(=O)c1c(O)cc(O)cc1C2=O | 4.47 | 4.45 | 4.35 | inactive | inactive | inactive
2 | CCCC/C=C/c1c(O)cc2c(c1O)C(=O)c1c(cc(O)c(Cl)c1O)C2=O | < 4.30 | < 4.30 | < 4.30 | inactive | inactive | inactive
3 | CCCCC[C@H](OCCCC)c1c(O)cc2c(c1O)C(=O)c1c(cc(O)c(Cl)c1O)C2=O | < 4.30 | 4.31 | < 4.30 | inactive | inactive | inactive
4 | CCCC/C=C/c1c(O)cc2c(c1O)C(=O)c1c(O)cc(O)cc1C2=O [AVERYTHRIN] | < 4.30 | 4.53 | < 4.30 | inactive | inactive | inactive
5 | CCCCC[C@H](O)c1c(O)cc2c(c1O)C(=O)c1c(O)cc(O)cc1C2=O | < 4.30 | 4.34 | < 4.30 | inactive | inactive | inactive
6 | CCCCC[C@H](O)c1c(O)cc2c(c1O)C(=O)c1c(O)cc(OC)cc1C2=O | < 4.30 | < 4.30 | < 4.30 | inactive | inactive | inactive
7 | CCCCC[C@H](OCCCC)c1c(O)cc2c(c1O)C(=O)c1c(O)cc(O)cc1C2=O | 4.33 | 4.39 | < 4.30 | inactive | inactive | inactive
8 | CCCCC[C@H](OC)c1c(O)cc2c(c1O)C(=O)c1c(cc(OC)c(Cl)c1O)C2=O | < 4.30 | < 4.30 | < 4.30 | inactive | inactive | inactive
9 | CCCCC[C@H](OC)c1c(O)cc2c(c1O)C(=O)c1c(cc(OC)c(Br)c1O)C2=O | < 4.30 | < 4.30 | < 4.30 | inactive | inactive | inactive
10 | CCCCC[C@H](O)c1c(O)cc2c(c1O)C(=O)c1c(cc(OC)c(Cl)c1O)C2=O | 5.15 | 5.18 | 5.13 | inactive | inactive | inactive
11 | CCCCC[C@H](O)c1c(O)cc2c(c1O)C(=O)c1c(cc(O)c(Cl)c1O)C2=O | < 4.30 | 4.44 | < 4.30 | inactive | inactive | inactive
12 | CCCCC[C@H](OC)c1c(O)cc2c(c1O)C(=O)c1c(cc(O)c(Cl)c1O)C2=O | 4.47 | 4.58 | 4.43 | inactive | inactive | inactive
13 | CCCCC[C@H](O)c1c(O)cc2c(c1O)C(=O)c1c(cc(OC)c(Br)c1O)C2=O | 4.61 | 4.59 | 4.72 | inactive | inactive | inactive
14 | CCCC/C=C/c1c(O)cc2c(c1O)C(=O)c1c(cc(OC)c(Cl)c1O)C2=O | < 4.30 | 4.61 | < 4.30 | inactive | inactive | inactive
15 | CCCCC[C@H](OC)c1c(O)cc2c(c1O)C(=O)c1c(O)cc(OC)cc1C2=O | < 4.30 | < 4.30 | < 4.30 | inactive | inactive | inactive
